Experimental data reported in ChEMBL document CHEMBL4425187, “A new class of flavonol-based anti-prostate cancer agents: Design, synthesis, and evaluation in cell models” (Bioorg Med Chem Lett, 2016).

Key:
[1] = system: LNCaP; test: Potency index, ratio of IC50 for 3',4'-dimethoxyflavonol to IC50 for test compound against human LNCAP cells; format: functional
Method in brief: (§1)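 IC50 from WST-1 proliferation assay in PC-3 (androgen-insensitive) and LNCaP (androgen-sensitive) cells after 3-day exposure at five concentrations, DMSO vehicle control, quercetin positive control. IC50 derived from dose-response curves, mean ± SEM. The index is the parent flavonol IC50 divided by the test compound IC50.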

[2] = system: PC-3; test: Potency index, ratio of IC50 for 3',4'-dimethoxyflavonol to IC50 for test compound against human PC3 cells; format: functional; method in brief: as §1
[3] = system: PWR-1E; test: Cytotoxicity against human PWR-1E cells assessed as inhibition of cell proliferation at 10 to 50 uM after 3 days by WST1 assay; format: cell-based; settings: 72 h
[4] = system: PC-3; test: Induction of apoptosis is human PC3 cells assessed as early apoptotic cells at 100 uM after 16 hrs byF2N12S/CYTOX AADvanced double-staining based by flow cytometry (reference value: 3%); format: functional
[5] = system: PC-3; test: Induction of apoptosis is human PC3 cells assessed as live cells at 10 uM after 16 hrs by F2N12S/CYTOX AADvanced double-staining based by flow cytometry (reference value: 88%); format: functional
[6] = system: PC-3; test: Induction of apoptosis is human PC3 cells assessed as late apoptotic/necrotic cells at 30 uM after 16 hrs by F2N12S/CYTOX AADvanced double-staining based by flow cytometry (reference value: 9%); format: functional
[7] = system: PC-3; test: Cell cycle arrest in human PC3 cells assessed as accumulation in G0/G1 phase at 10 uM after 24 hrs by propidium iodide staining-based flow cytometry (reference value: 69.4%); format: functional
[8] = system: PC-3; test: Induction of apoptosis is human PC3 cells assessed as late apoptotic/necrotic cells at 50 uM after 16 hrs by F2N12S/CYTOX AADvanced double-staining based by flow cytometry (reference value: 9%); format: functional
[9] = system: PC-3; test: Induction of apoptosis is human PC3 cells assessed as early apoptotic cells after 16 hrs by F2N12S/CYTOX AADvanced double-staining based by flow cytometry relative to control; format: functional, cell-based
[10] = system: PC-3; test: Induction of apoptosis is human PC3 cells assessed as live cells at 30 uM after 16 hrs by F2N12S/CYTOX AADvanced double-staining based by flow cytometry (reference value: 88%); format: functional
[11] = system: PC-3; test: Induction of apoptosis is human PC3 cells assessed as early apoptotic cells at 30 uM after 16 hrs by F2N12S/CYTOX AADvanced double-staining based by flow cytometry (reference value: 3%); format: functional
[12] = system: PC-3; test: Cell cycle arrest in human PC3 cells assessed as accumulation in G2/M phase at 10 uM after 20 hrs by propidium iodide staining-based flow cytometry (reference value: 17.4%); format: functional
[13] = system: PC-3; test: Induction of apoptosis is human PC3 cells assessed as early apoptotic cells at 1 uM after 16 hrs by F2N12S/CYTOX AADvanced double-staining based by flow cytometry (reference value: 3%); format: functional
[14] = system: PC-3; test: Induction of apoptosis is human PC3 cells assessed as late apoptotic/necrotic cells at 100 uM after 16 hrs by F2N12S/CYTOX AADvanced double-staining based by flow cytometry (reference value: 9%); format: functional
[15] = system: PC-3; test: Cell cycle arrest in human PC3 cells assessed as accumulation in G2/M phase at 10 uM after 24 hrs by propidium iodide staining-based flow cytometry (reference value: 16%); format: functional
[16] = system: PC-3; test: Induction of apoptosis is human PC3 cells assessed as live cells at 50 uM after 16 hrs by F2N12S/CYTOX AADvanced double-staining based by flow cytometry (reference value: 88%); format: functional
[17] = system: PC-3; test: Induction of apoptosis is human PC3 cells assessed as early apoptotic cells at 50 uM after 16 hrs by F2N12S/CYTOX AADvanced double-staining based by flow cytometry (reference value: 3%); format: functional
[18] = system: PC-3; test: Induction of apoptosis is human PC3 cells assessed as late apoptotic/necrotic cells at 5 uM after 16 hrs by F2N12S/CYTOX AADvanced double-staining based by flow cytometry (reference value: 9%); format: functional
[19] = system: PC-3; test: Induction of apoptosis is human PC3 cells assessed as live cells at 1 uM after 16 hrs by F2N12S/CYTOX AADvanced double-staining based by flow cytometry (reference value: 88%); format: functional
[20] = system: PC-3; test: Cell cycle arrest in human PC3 cells assessed as accumulation in G0/G1 phase at 10 uM after 20 hrs by propidium iodide staining-based flow cytometry (reference value: 63.7%); format: functional
[21] = system: PC-3; test: Induction of apoptosis is human PC3 cells assessed as live cells at 5 uM after 16 hrs by F2N12S/CYTOX AADvanced double-staining based by flow cytometry (reference value: 88%); format: functional
[22] = system: PC-3; test: Induction of apoptosis is human PC3 cells assessed as live cells at 100 uM after 16 hrs by F2N12S/CYTOX AADvanced double-staining based by flow cytometry (reference value: 88%); format: functional
[23] = system: PC-3; test: Induction of apoptosis is human PC3 cells assessed as live cells at 20 uM after 16 hrs by F2N12S/CYTOX AADvanced double-staining based by flow cytometry (reference value: 88%); format: functional
[24] = system: PC-3; test: Induction of apoptosis is human PC3 cells assessed as late apoptotic/necrotic cells at 1 uM after 16 hrs by F2N12S/CYTOX AADvanced double-staining based by flow cytometry (reference value: 9%); format: functional

COc1ccc(-c2oc3ccccc3c(=O)c2OCCCCN2CCOCC2)cc1OC
Ratio IC50 [1]: 24
Ratio IC50 [2]: 45

COc1ccc(-c2oc3ccccc3c(=O)c2OCCCN2CCOCC2)cc1OC
Ratio IC50 [1]: 14
Ratio IC50 [2]: 38

CCOc1c(-c2ccc(OC)c(OC)c2)oc2ccccc2c1=O
Ratio IC50 [1]: 21
Ratio IC50 [2]: 30

CCCCCCCOc1c(-c2ccc(OC)c(OC)c2)oc2ccccc2c1=O
Ratio IC50 [1]: 5
Ratio IC50 [2]: 5

COc1ccc(-c2oc3ccccc3c(=O)c2OC(C)C)cc1OC
Ratio IC50 [1]: 20
Ratio IC50 [2]: 12

CCCCCCOc1c(-c2ccc(OC)c(OC)c2)oc2ccccc2c1=O
Ratio IC50 [1]: 16
Ratio IC50 [2]: 29

CCCOc1c(-c2ccc(OC)c(OC)c2)oc2ccccc2c1=O
Ratio IC50 [1]: 32
Ratio IC50 [2]: 41

CCCCN(CCCC)CCCCCOc1c(-c2ccc(OC)c(OC)c2)oc2ccccc2c1=O
Ratio IC50 [1]: 41
Ratio IC50 [2]: 102

COc1ccc(-c2oc3ccccc3c(=O)c2O)cc1OC [3-HYDROXY-3',4'-DIMETHOXYFLAVONE]
Activity [3]: Non-Toxic

CCCCN(CCCC)CCCOc1c(-c2ccc(OC)c(OC)c2)oc2ccccc2c1=O
Activity [4]: 39%
Activity [5]: 15%
Activity [3]: Non-Toxic
Activity [6]: 5%
Activity [7]: 61.3%
Activity [8]: 11%
Activity [9]: Dose-dependent effect
Activity [10]: 1%
Activity [11]: 94%
Activity [12]: 32%
Ratio IC50 [1]: 84
Activity [13]: 4%
Activity [14]: 61%
Activity [15]: 25.1%
Activity [16]: 0%
Activity [17]: 88%
Activity [18]: 5%
Activity [19]: 89%
Activity [20]: 53.8%
Ratio IC50 [2]: 292
Activity [21]: 50%
Activity [22]: 0%
Activity [23]: 3%
Activity [24]: 6%

CCCCOc1c(-c2ccc(OC)c(OC)c2)oc2ccccc2c1=O
Ratio IC50 [1]: 25
Ratio IC50 [2]: 24

CCCCCOc1c(-c2ccc(OC)c(OC)c2)oc2ccccc2c1=O
Ratio IC50 [1]: 14
Ratio IC50 [2]: 24

CCCCN(CCCC)CCCCOc1c(-c2ccc(OC)c(OC)c2)oc2ccccc2c1=O
Ratio IC50 [1]: 47
Ratio IC50 [2]: 152

COc1ccc(-c2oc3ccccc3c(=O)c2OCCCCCN2CCOCC2)cc1OC
Ratio IC50 [1]: 26
Ratio IC50 [2]: 91

COc1ccc(-c2oc3ccccc3c(=O)c2OC)cc1OC
Ratio IC50 [1]: 12.5
Ratio IC50 [2]: 14
